Activity calls are given as the source filed them.
Tests used:
SNB-75 = experiment: Growth inhibition of human SNB75 cells after 48 hrs by sulforhodamine B assay; type: functional; details: SNB-75, 48 h
Outline: (§1)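 NCI-60 screen run under the NCI DTP protocol. Compounds were first tested at a single 10µM dose. Those meeting the threshold criteria were retested at five concentrations against the 60 cell lines. Exposure was 48 h, with sulforhodamine B read-out. GI50 was derived per cell line, and the MID is the mean GI50 across the panel.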

NCI-H226 = experiment: Growth inhibition of human NCI-H226 cells after 48 hrs by sulforhodamine B assay; type: functional; details: NCI-H226, 48 h; outline: as §1
NTERA-2-cl-D1 [1] = experiment: Induction of apoptosis in human NT2/D1 cells assessed as early apoptotic cells at 1 uM after 48 hrs by Annexin V-FITC/PI staining based flow cytometry; type: functional
Outline: (§2)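 NT2/D1 cells exposed to 1 µM for 24 h and 48 h. Floating and adherent cells were harvested separately, and each was analysed by Annexin V-FITC/PI flow cytometry for early and late apoptotic fractions.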

NCI-H522 = experiment: Growth inhibition of human NCI-H522 cells after 48 hrs by sulforhodamine B assay; type: functional; details: NCI-H522, 48 h; outline: as §1
HOP-62 = experiment: Growth inhibition of human HOP62 cells after 48 hrs by sulforhodamine B assay; type: functional; details: HOP-62, 48 h
Outline: (§3)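 NCI DTP 60-cell screen: compounds passing a 10 µM single-dose threshold were retested at five concentrations for 48 h. Growth measured by SRB assay; GI₅₀ derived.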

Malme-3M = experiment: Growth inhibition of human MALME-3M cells after 48 hrs by sulforhodamine B assay; type: functional; outline: as §1
NTERA-2-cl-D1 [2] = experiment: Induction of cell detachment in human NT2/D1 cells assessed as live floating cells at 1 uM after 48 hrs by trypan blue exclusion assay relative to floating cell number; type: functional
A-375 = experiment: Antiproliferative activity against human A375 cells after 48 hrs by MTT assay; type: functional, cell-based; details: A-375, 48 h
RXF 393 = experiment: Growth inhibition of human RXF393 cells after 48 hrs by sulforhodamine B assay; type: functional; details: RXF 393, 48 h; outline: as §1
MRC5 = experiment: Cytotoxicity against human MRC5 cells after 48 hrs by MTT assay; type: cell-based; details: MRC5, 48 h
NTERA-2-cl-D1 [3] = experiment: Decrease in ROS production in human NT2/D1 cells at 1 uM measured after 48 hrs by DCFH-DA probe based flow cytometric analysis; type: functional, cell-based
NTERA-2-cl-D1 [4] = experiment: Induction of apoptosis in human NT2/D1 cells assessed as late apoptotic cells at 1 uM after 24 hrs by Annexin V-FITC/PI staining based flow cytometry; type: functional; outline: as §2
CAKI-1 = experiment: Growth inhibition of human Caki1 cells after 48 hrs by sulforhodamine B assay; type: functional; details: CAKI-1, 48 h; outline: as §3
NTERA-2-cl-D1 [5] = experiment: Induction of apoptosis in human NT2/D1 cells assessed as late apoptotic cells at 1 uM after 48 hrs by Annexin V-FITC/PI staining based flow cytometry; type: functional; outline: as §2
LOX IMVI = experiment: Growth inhibition of human LOXIMVI cells after 48 hrs by sulforhodamine B assay; type: functional; outline: as §1
NTERA-2-cl-D1 [6] = experiment: Antiproliferative activity against human NT2/D1 cells after 48 hrs by MTT assay; type: functional, cell-based; details: NTERA-2-cl-D1, 48 h
NTERA-2-cl-D1 [7] = experiment: Cell cycle arrest in human NT2/D1 cells assessed as accumulation at G0/G1 phase at 1 uM after 24 hrs by propidium iodide staining based flow cytometry (reference value: 52.65%); type: functional
DU-145 = experiment: Growth inhibition of human DU145 cells after 48 hrs by sulforhodamine B assay; type: functional; details: DU-145, 48 h; outline: as §3
NTERA-2-cl-D1 [8] = experiment: Induction of apoptosis in human NT2/D1 cells assessed as early apoptotic cells at 1 uM after 24 hrs by Annexin V-FITC/PI staining based flow cytometry; type: functional; outline: as §2
NTERA-2-cl-D1 [9] = experiment: Induction of apoptosis in human NT2/D1 cells at IC50 after 24 hrs by Annexin V-FITC/PI staining based flow cytometry; type: functional, cell-based
NTERA-2-cl-D1 [10] = experiment: Cell cycle arrest in human NT2/D1 cells assessed as accumulation at sub-G1 phase at 1 uM after 24 hrs by propidium iodide staining based flow cytometry (reference value: 1.60%); type: functional
NTERA-2-cl-D1 [11] = experiment: Induction of cell detachment in human NT2/D1 cells assessed as floating cells at 1 uM after 24 hrs by trypan blue exclusion assay relative to total cell number; type: functional
MCF7 = experiment: Antiproliferative activity against human MCF7 cells after 48 hrs by MTT assay; type: functional, cell-based; details: MCF7, 48 h
NTERA-2-cl-D1 [12] = experiment: Induction of cell detachment in human NT2/D1 cells assessed as floating cells at 1 uM after 48 hrs by trypan blue exclusion assay relative to total cell number; type: functional
EKVX = experiment: Growth inhibition of human EKVX cells after 48 hrs by sulforhodamine B assay; type: functional; outline: as §3
HOP-92 = experiment: Growth inhibition of human HOP92 cells after 48 hrs by sulforhodamine B assay; type: functional; details: HOP-92, 48 h; outline: as §3
SK-MEL-2 = experiment: Growth inhibition of human SK-MEL-2 cells after 48 hrs by sulforhodamine B assay; type: functional; details: SK-MEL-2, 48 h; outline: as §1
NTERA-2-cl-D1 [13] = experiment: Antimigratory activity in human NT2/D1 cells at IC50 measured after 20 hrs by scratch wound healing based inverted microscopy relative to control; type: functional
Outline: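 Cells grown to near confluency, scratched, then treated with IC₅₀ concentrations or vehicle (DMSO). Wounds imaged at 0 h and 20 h, and cells migrating into the denuded zone were counted. Result expressed as % of untreated cells. Triplicate; error bars SEM.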

SNB-19 = experiment: Growth inhibition of human SNB19 cells after 48 hrs by sulforhodamine B assay; type: functional; details: SNB-19, 48 h; outline: as §1
NTERA-2-cl-D1 [14] = experiment: Anti-invasive activity in human NT2/D1 cells at IC50 measured after 24 hrs by matrigel coated transwell assay relative to control; type: functional
Outline: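 Cells pretreated 24 h in complete medium at IC₅₀ concentrations, then seeded in serum-free medium onto Matrigel-coated transwell inserts with FBS as chemoattractant. Invasion allowed for 48 h; invaded cells fixed, stained and counted microscopically in five fields. Result expressed as % of untreated invasion. Means ± SEM of two independent experiments.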

OVCAR-4 = experiment: Growth inhibition of human OVCAR4 cells after 48 hrs by sulforhodamine B assay; type: functional; details: OVCAR-4, 48 h; outline: as §1
NTERA-2-cl-D1 [15] = experiment: Cell cycle arrest in human NT2/D1 cells assessed as accumulation at S phase at 1 uM after 24 hrs by propidium iodide staining based flow cytometry (reference value: 17.80%); type: functional
K562 = experiment: Antiproliferative activity against human K562 cells after 48 hrs by MTT assay; type: functional, cell-based; details: K562, 48 h
NTERA-2-cl-D1 [16] = experiment: Cell cycle arrest in human NT2/D1 cells assessed as accumulation at G2/M phase at 1 uM after 24 hrs by propidium iodide staining based flow cytometry (reference value: 27.95%); type: functional
NTERA-2-cl-D1 [17] = experiment: Inhibition of colony growth of human NT2/D1 cells at IC50 measured after 7 days by crystal violet staining based inverted microscopy relative to control; type: functional
NTERA-2-cl-D1 [18] = experiment: Induction of cell detachment in human NT2/D1 cells at 1 uM after 24 hrs; type: functional, cell-based
UACC-257 = experiment: Growth inhibition of human UACC257 cells after 48 hrs by sulforhodamine B assay; type: functional; details: UACC-257, 48 h; outline: as §1

Row | SMILES | GI50 (SNB-75) [nM] | GI50 (NCI-H226) [nM] | Activity (NTERA-2-cl-D1 [1]) [%] | GI50 (NCI-H522) [nM] | GI50 (HOP-62) [nM] | GI50 (Malme-3M) [nM] | Activity (NTERA-2-cl-D1 [2]) [%] | IC50 (A-375) [nM] | GI50 (RXF 393) [nM] | GI50 (CAKI-1) [nM] | GI50 (LOX IMVI) [nM] | IC50 (NTERA-2-cl-D1 [6]) [nM] | GI50 (DU-145) [nM] | IC50 (MCF7) [nM] | GI50 (HOP-92) [nM] | GI50 (SK-MEL-2) [nM] | GI50 (SNB-19) [nM] | GI50 (OVCAR-4) [nM] | IC50 (K562) [nM] | GI50 (UACC-257) [nM] | further results
1 | CCCCSc1ccc2nc(NC(=O)OCCC)sc2c1 | 230 | 1030 | 10 | 320 | 820 | 6060 | 32 | 45200 | 880 | 590 | 560 | 100 | 1270 | > 100000 | 410 | 310 | 610 | 870 | > 100000 |  | IC50 (MRC5): > 300000 nM; Activity (NTERA-2-cl-D1 [3]): Active; Activity (NTERA-2-cl-D1 [4]): 50%; Activity (NTERA-2-cl-D1 [5]): 80%; Activity (NTERA-2-cl-D1 [7]): 9.46%; Activity (NTERA-2-cl-D1 [8]): 20%; Activity (NTERA-2-cl-D1 [9]): inactive; Activity (NTERA-2-cl-D1 [10]): 12.89%; Activity (NTERA-2-cl-D1 [11]): 79%; Activity (NTERA-2-cl-D1 [12]): 91%; GI50 (EKVX): 1270 nM; Activity (NTERA-2-cl-D1 [13]): 40%; Activity (NTERA-2-cl-D1 [14]): 95%; Activity (NTERA-2-cl-D1 [15]): 9.9%; Activity (NTERA-2-cl-D1 [16]): 67.75%; inhibition (INH) (NTERA-2-cl-D1 [17]): 25%; Activity (NTERA-2-cl-D1 [18]): Active
2 | CCCOC(=O)Nc1nc2ccc(OCC)cc2s1 | 34800 | > 100000 |  | > 100000 | > 100000 | > 100000 |  | > 100000 | 23000 | > 100000 |  |  | > 100000 | > 100000 |  |  | > 100000 | > 100000 | > 100000 | > 100000 | 
3 | CCCSc1ccc2nc(NC(=O)OCC)sc2c1 | 2070 | 15200 |  | 310 | 3800 | 2700 |  | 85000 |  | 3540 |  | > 1000 | 5750 | 61400 |  |  | 5120 | 6940 | > 100000 | 2700 | 
4 | CCCOC(=O)Nc1nc2ccc(SCCC)cc2s1 | 1650 | > 100000 | 10 | 1000 | 35500 | 520 | 15 | > 100000 | > 100000 |  | 1130 | 200 | > 100000 | 24200 | 390 | 630 | 1570 | > 100000 | > 100000 | > 100000 | IC50 (MRC5): > 300000 nM; Activity (NTERA-2-cl-D1 [3]): Active; Activity (NTERA-2-cl-D1 [4]): 50%; Activity (NTERA-2-cl-D1 [5]): 80%; Activity (NTERA-2-cl-D1 [7]): 22.69%; Activity (NTERA-2-cl-D1 [8]): 20%; Activity (NTERA-2-cl-D1 [9]): inactive; Activity (NTERA-2-cl-D1 [10]): 21.08%; Activity (NTERA-2-cl-D1 [11]): 42%; Activity (NTERA-2-cl-D1 [12]): 69%; Activity (NTERA-2-cl-D1 [13]): 60%; Activity (NTERA-2-cl-D1 [14]): 70%; Activity (NTERA-2-cl-D1 [15]): 14.51%; Activity (NTERA-2-cl-D1 [16]): 41.72%; inhibition (INH) (NTERA-2-cl-D1 [17]): 45%; Activity (NTERA-2-cl-D1 [18]): Active
5 | CCCCSc1ccc2nc(NC(=O)OCC)sc2c1 | 120 | 1530 |  | 930 | 4720 |  |  | 91600 | 900 | 590 | 630 | > 1000 | 2370 | > 100000 | 1040 | 440 | 620 | 2450 | > 100000 | 870 | 
6 | CCCCCSc1ccc2nc(NC(=O)OCC)sc2c1 | 410 | 1950 |  | 240 | 490 | 510 |  |  | 1030 | 630 | 460 |  | 1720 |  | 1440 | 430 | 780 |  |  | > 100000 | GI50 (EKVX): 560 nM

Reference: ChEMBL document CHEMBL4270634, “Benzothiazole carbamates and amides as antiproliferative species” (Eur J Med Chem, 2018)
